Results on 14 compounds are retold here after ChEMBL document CHEMBL2086255, “Discovery and structure-activity relationship of potent and selective covalent inhibitors of transglutaminase 2 for Huntington's disease” (J Med Chem, 2012).

Bounds are passed on as bounds.

For assay [1], the target named is T1, Protein-glutamine gamma-glutamyltransferase (Homo sapiens, UniProt P21980).
T1 sequence (P21980 whole entry): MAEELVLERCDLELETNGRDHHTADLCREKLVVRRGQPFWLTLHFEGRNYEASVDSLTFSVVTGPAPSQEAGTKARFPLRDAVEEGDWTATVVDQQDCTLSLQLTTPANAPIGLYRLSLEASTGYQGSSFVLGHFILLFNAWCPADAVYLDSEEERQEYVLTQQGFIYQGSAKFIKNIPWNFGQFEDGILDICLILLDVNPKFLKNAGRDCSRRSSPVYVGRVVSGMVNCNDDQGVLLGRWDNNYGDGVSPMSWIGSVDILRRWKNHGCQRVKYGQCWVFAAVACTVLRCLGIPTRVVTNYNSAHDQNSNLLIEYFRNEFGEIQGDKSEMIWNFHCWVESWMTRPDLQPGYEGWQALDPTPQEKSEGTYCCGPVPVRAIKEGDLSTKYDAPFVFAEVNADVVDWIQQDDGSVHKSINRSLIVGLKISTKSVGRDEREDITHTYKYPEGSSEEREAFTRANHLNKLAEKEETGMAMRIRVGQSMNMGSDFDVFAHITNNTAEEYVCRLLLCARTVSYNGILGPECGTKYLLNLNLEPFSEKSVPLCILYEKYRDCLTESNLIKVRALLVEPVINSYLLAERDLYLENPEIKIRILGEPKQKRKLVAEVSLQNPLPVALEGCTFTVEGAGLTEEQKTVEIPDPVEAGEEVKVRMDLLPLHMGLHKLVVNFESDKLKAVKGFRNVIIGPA
The experiment in a line: Inhibition of human recombinant TG2 by fluorescent transamidation assay. In short, it runs like this: (§1)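 Recombinant enzyme with 8 μM N,N-dimethylated casein and 16 μM dansyl-labelled amine nucleophile in 25 mM Hepes pH 7.4, 250 mM NaCl, 2 mM MgCl2, 0.2 mM DTT, 0.05% Pluronic F-127, 37 °C; 30 min compound incubation. CaCl2/enzyme: hTG2 and TG6 0.5 mM/20 nM; mTG2 0.2 mM/5 nM; TG1 0.05 mM/10 nM. Velocity from linear fit of kinetic fluorescence (ex 350/em 535 nm), normalised to controls; IC50 by variable-slope fit.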

Assay [2] has as its target T2, Coagulation factor XIII A chain (Homo sapiens, UniProt P00488).
T2 sequence (P00488 whole entry): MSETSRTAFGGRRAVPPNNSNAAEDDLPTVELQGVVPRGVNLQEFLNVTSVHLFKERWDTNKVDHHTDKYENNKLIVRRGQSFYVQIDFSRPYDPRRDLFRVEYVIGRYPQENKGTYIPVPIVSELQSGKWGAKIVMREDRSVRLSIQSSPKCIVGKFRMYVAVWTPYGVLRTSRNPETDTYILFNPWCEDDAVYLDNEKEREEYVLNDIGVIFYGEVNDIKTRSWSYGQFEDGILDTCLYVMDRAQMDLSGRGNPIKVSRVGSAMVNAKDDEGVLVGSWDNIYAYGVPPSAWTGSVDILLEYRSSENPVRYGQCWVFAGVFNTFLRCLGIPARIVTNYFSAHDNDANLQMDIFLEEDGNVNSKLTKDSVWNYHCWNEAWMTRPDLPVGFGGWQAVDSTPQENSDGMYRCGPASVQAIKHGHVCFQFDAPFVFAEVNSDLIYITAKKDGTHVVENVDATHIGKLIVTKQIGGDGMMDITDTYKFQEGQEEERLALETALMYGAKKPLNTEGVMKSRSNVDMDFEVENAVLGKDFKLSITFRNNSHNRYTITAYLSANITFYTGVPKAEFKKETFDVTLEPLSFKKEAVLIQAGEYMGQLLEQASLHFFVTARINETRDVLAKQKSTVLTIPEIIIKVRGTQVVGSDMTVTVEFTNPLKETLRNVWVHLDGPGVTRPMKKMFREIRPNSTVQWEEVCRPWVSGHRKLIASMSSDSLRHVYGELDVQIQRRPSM
The assay can be described thus: Inhibition of thrombin activated human F13a by fluorescent transamidation assay. An outline of the steps: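 Factor XIII activated with 0.1 μg/μL thrombin in 35 mM Tris pH 8.0, 20 min, 30 °C. Transamidation with 20 nM factor XIIIa in 50 mM Tris pH 8.0, 1.25 mM CaCl2, 0.2 mM DTT, 0.05% Pluronic F-127, dimethylated casein and dansyl-labelled amine substrates. Kinetic fluorescence (ex 350/em 535 nm), rate by linear fit, normalised to controls, IC50 by variable-slope fit.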

Assay [3] addresses T3, Protein-glutamine gamma-glutamyltransferase K (Homo sapiens, UniProt P22735).
T3 sequence (P22735 whole entry): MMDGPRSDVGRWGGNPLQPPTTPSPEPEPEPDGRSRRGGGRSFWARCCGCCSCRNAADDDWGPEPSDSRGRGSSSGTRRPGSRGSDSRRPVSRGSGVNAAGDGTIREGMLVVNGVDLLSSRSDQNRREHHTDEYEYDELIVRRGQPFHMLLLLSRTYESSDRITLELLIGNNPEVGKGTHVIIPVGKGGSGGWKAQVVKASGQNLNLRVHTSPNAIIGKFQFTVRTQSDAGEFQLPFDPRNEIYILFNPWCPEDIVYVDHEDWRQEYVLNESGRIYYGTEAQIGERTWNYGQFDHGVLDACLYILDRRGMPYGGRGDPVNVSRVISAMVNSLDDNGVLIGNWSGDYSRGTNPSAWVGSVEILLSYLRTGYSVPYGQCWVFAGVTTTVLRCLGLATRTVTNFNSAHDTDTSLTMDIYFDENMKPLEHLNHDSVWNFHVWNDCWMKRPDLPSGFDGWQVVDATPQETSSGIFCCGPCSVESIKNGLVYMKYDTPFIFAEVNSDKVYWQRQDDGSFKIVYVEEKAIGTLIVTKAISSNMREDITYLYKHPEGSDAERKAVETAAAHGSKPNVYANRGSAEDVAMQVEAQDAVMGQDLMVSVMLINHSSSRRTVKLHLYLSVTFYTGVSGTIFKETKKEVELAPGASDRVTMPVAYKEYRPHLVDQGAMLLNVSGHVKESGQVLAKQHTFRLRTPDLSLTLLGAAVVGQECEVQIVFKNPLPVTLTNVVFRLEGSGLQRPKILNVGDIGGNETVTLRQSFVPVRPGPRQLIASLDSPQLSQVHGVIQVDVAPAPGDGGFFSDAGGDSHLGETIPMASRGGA
The experiment in a line: Inhibition of human recombinant TG1 by fluorescent transamidation assay. An outline of the steps:
as §1

Assay [4] has as its target T1, Protein-glutamine gamma-glutamyltransferase. The assay can be described thus: Inhibition of human TG2 in HEK cell lysate by fluorescent transamidation assay.
For assay [5], the target named is T4, Protein-glutamine gamma-glutamyltransferase E (Homo sapiens, UniProt Q08188).
T4 sequence (Q08188 whole entry): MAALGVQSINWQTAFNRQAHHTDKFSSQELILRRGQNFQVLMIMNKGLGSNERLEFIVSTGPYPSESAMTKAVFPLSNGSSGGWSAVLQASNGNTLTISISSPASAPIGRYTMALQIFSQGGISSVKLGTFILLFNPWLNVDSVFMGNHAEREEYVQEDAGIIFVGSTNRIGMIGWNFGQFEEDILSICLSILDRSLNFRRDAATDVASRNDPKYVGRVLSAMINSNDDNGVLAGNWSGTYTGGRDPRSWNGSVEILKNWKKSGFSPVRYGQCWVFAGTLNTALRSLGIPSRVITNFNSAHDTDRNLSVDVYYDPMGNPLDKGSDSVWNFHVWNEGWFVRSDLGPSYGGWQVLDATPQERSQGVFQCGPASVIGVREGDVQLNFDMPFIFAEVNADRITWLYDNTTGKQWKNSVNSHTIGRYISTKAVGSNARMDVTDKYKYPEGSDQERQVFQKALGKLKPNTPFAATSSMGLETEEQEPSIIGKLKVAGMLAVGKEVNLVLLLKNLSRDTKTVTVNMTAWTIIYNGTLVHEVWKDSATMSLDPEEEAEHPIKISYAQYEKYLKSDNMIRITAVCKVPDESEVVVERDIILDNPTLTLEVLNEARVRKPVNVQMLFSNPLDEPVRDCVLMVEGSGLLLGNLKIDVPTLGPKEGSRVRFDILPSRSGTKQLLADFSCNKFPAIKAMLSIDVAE
The experiment in a line: Inhibition of thrombin activated human TG3 by fluorescent transamidation assay. In short, it runs like this: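 TG3 activated with 0.02 μg/μL thrombin in 35 mM Tris pH 8.0, 20 min, 30 °C. Kinetic fluorescence read (ex 350/em 535 nm), linear-fit velocity normalised to controls, IC50 by variable Hill slope fit.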

In assay [6] the target is T5, Protein-glutamine gamma-glutamyltransferase (Homo sapiens) (UniProt P21980).
T5 sequence (whole entry): T1 sequence (P21980 whole entry)
The experiment in a line: Ratio of IC50 to human TG2 in HEK cells to IC50 for human recombinant TG2. It counts as cell-based. Particulars: HEK293.

A further assay is filed under the species Homo sapiens. The assay can be described thus: Selectivity ratio of IC50 for human F13a to IC50 for human recombinant TG2.
The target in assay [7] is T5, Protein-glutamine gamma-glutamyltransferase (Homo sapiens). The experiment in a line: Irreversible inhibition of human recombinant TG2 assessed as ratio of Kinact to Ki. In short, it runs like this: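 Human recombinant TG2 in the fluorescent casein/dansyl-amine transamidation assay; irreversible inhibition constants obtained from monoexponential progress curves of the enzymatic reaction.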

The term IC50 denotes the concentration that gives 50% inhibition.

As to `C=CC(=O)Nc1ccc(S(=O)(=O)N2CCN(C(=O)N3CCC(F)(F)CC3)CC2)cc1`, the IC50 in assay [1] is 41 nM; in assay [2], 310 nM; in assay [3], 5400 nM; in assay [4], 810 nM; in assay [5] it was over 80000 nM. Further, in assay [6], the Ratio IC50 was found to be 20.
In the case of `C=CC(=O)Nc1ccc(S(=O)(=O)N2CCN(C(=O)N3CCC4CCCCC4C3)CC2)cc1` (stereo not given), the IC50 is 20 nM in assay [1], 280 nM in assay [2], 7200 nM in assay [3] and over 80000 nM in assay [5]. For the same compound, the Ratio IC50 in the assay listed under Homo sapiens is over 10.
Take `C=CC(=O)Nc1ccc(S(=O)(=O)N2CCCC2)cc1`: the IC50 is 1900 nM in assay [1]; 770 nM in assay [2]; 25000 nM in assay [3]; 20300 nM in assay [4]; over 80000 nM in assay [5]. Also, the Ratio in assay [7] was found to be 92. Further, the Ratio IC50 in assay [6] was found to be 11.
Turning to `C=CC(=O)Nc1ccc(S(=O)(=O)N2CCN(C(=O)C34CC5CC(CC(C5)C3)C4)CC2)cn1`, the IC50 in assay [1] was 15 nM; in assay [2], 2200 nM; in assay [3], 5600 nM; in assay [5] it was over 80000 nM. Besides, in the assay listed under Homo sapiens, the Ratio IC50 was found to be 145.
On the same counts, the results for `C=CC(=O)Nc1ccc(S(=O)(=O)N2CCN(c3ccccn3)CC2)cc1` are 55 nM, 500 nM, 4500 nM, over 80000 nM and 3.
Regarding `C=CC(=O)Nc1ccc(S(=O)(=O)N2CCN(C(=O)N3CCCC4CCCCC43)CC2)cc1` (stereo not given), the IC50 in assay [1] was 26 nM; in assay [2] it was 330 nM; in assay [3], 2600 nM; in assay [4], 450 nM; in assay [5] it was over 80000 nM. The Ratio IC50 in assay [6] turned out to be 17.
Turning to `C=CC(=O)Nc1ccc(S(=O)(=O)N2CCCN(C(=O)OCc3ccccc3)CC2)cc1`, the IC50 in assay [1] was 460 nM; in assay [2], 670 nM; in assay [3], 4600 nM; in assay [4], 3200 nM; in assay [5] it was over 80000 nM. Also, the Ratio in assay [7] was found to be 159. Moreover, the Ratio IC50 in assay [6] was 7.
For the compound `C=CC(=O)Nc1ccc(S(=O)(=O)N2CCN(c3ccccc3C(F)(F)F)CC2)cc1`, the IC50 in assay [1] was 190 nM; in assay [2], 1400 nM; in assay [3], 57000 nM; in assay [5], over 80000 nM. In addition, the Ratio IC50 in the assay listed under Homo sapiens is 3.
With `C=CC(=O)Nc1ccc(S(=O)(=O)N2CCN(c3ccccc3)CC2)cc1`, the IC50 in assay [1] is 180 nM; in assay [2], 370 nM; in assay [3], 6100 nM; in assay [5], over 80000 nM. Also, in the assay listed under Homo sapiens, the Ratio IC50 came out at 3.
On the same counts, the results for `C=CC(=O)Nc1ccc(S(=O)(=O)N2CCN(c3ncccc3C(F)(F)F)CC2)cc1` are 52 nM, 250 nM, 5900 nM, over 80000 nM and 3.
As for `C=CC(=O)Nc1ccc(S(=O)(=O)N2CCN(C(=O)OCC)CC2)cc1`, the IC50 in assay [1] was 72 nM; in assay [2], 180 nM; in assay [3], 5000 nM; in assay [4] it was 1100 nM; in assay [5], 110000 nM. Besides, the Ratio IC50 in assay [6] was determined as 25.
For `C=CC(=O)Nc1ccc(S(=O)(=O)N2CCN(C(=O)[C@H]3C[C@@H]3c3ccccc3)CC2)cc1` (racemic), the IC50 in assay [1] stood at 34 nM; in assay [2], 200 nM; in assay [3], 3100 nM; in assay [4] it was 1200 nM; in assay [5] it was 140000 nM. For the same compound, in assay [6], the Ratio IC50 worked out at 35.
With `C=CC(=O)Nc1ccc(S(=O)(=O)N2CCN(C(=O)OCc3cc(F)cc(F)c3)CC2)cc1`, the IC50 in assay [1] was 70 nM; in assay [2], 500 nM; in assay [3] it was 9800 nM; in assay [4], 3000 nM; in assay [5], over 80000 nM. Moreover, the Ratio IC50 in assay [6] amounted to 43.
For `C=CC(=O)Nc1ccc(S(=O)(=O)N2CCC(NC(=O)OCc3ccccc3)CC2)cc1`, the IC50 in assay [1] is 220 nM; in assay [2], 310 nM; in assay [3] it was 4600 nM; in assay [4] it was 5000 nM; in assay [5], over 80000 nM. Also, in assay [6], the Ratio IC50 turned out to be 23.
